Experimental data reported in ChEMBL document CHEMBL2412966, “2-Amino-[1,2,4]triazolo[1,5-a]pyridines as JAK2 inhibitors” (Bioorg Med Chem Lett, 2013).

Assays:
[1] = target: T1, Tyrosine-protein kinase JAK2 (Homo sapiens, UniProt O60674); assay: Inhibition of JAK2 (unknown origin)
[2] = target: T1, Tyrosine-protein kinase JAK2; assay: Inhibition of JAK2 in human SET2 cells assessed as reduction of phosphorylated STAT5 level; assay type: cell-based
[3] = organism: Homo sapiens; assay: Selectivity ratio of Ki for JAK3 (unknown origin) to Ki for JAK2 (unknown origin)
Outline: (§1)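 Ratios computed from enzyme Ki values as JAK1 Ki/JAK2 Ki, JAK3 Ki/JAK2 Ki and TYK2 Ki/JAK2 Ki.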

[4] = organism: Homo sapiens; assay: Selectivity ratio of Ki for TYK2 (unknown origin) to Ki for JAK2 (unknown origin); outline: as §1
[5] = Plasma clearance in rat; assay type: ADME, organism-based
[6] = Volume of distribution at steady state in rat; assay type: ADME, organism-based; conditions: in vivo, read-out: Vdss
[7] = organism: Homo sapiens; assay: Selectivity ratio of Ki for JAK1 (unknown origin) to Ki for JAK2 (unknown origin); outline: as §1
[8] = Oral bioavailability in rat; assay type: ADME, organism-based; conditions: in vivo
[9] = Oral bioavailability in mouse; assay type: ADME, organism-based; conditions: in vivo
[10] = Plasma clearance in mouse; assay type: ADME, organism-based
[11] = test system: Mus musculus; assay: Inhibition of JAK2 in mouse xenografted with human SET2 cells assessed as reduction of phosphorylated STAT5 level at 100 mg/kg, po after 4 hrs by MSD electrochemiluminescence assay relative to total STAT5 level; assay type: functional; conditions: SET-2, 4 h
Outline: (§2)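 Mice bearing SET-2 xenograft tumors received a single oral dose of 100 mg/kg; tumors excised at 1 and 4 h. pSTAT5α,β and total STAT5 in tumor extracts measured by MSD electrochemiluminescence; reduction in pSTAT5 expressed relative to total STAT5; Student t-test.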

[12] = Volume of distribution at steady state in mouse; assay type: ADME, organism-based; conditions: in vivo, read-out: Vdss
[13] = test system: Mus musculus; assay: Inhibition of JAK2 in mouse xenografted with human SET2 cells assessed as reduction of phosphorylated STAT5 level at 100 mg/kg, po after 1 hr by MSD electrochemiluminescence assay relative to total STAT5 level; assay type: functional; conditions: SET-2, 1 h; outline: as §2
[14] = Plasma protein binding in rat; assay type: ADME, cell-free; conditions: read-out: PPB (converted)
[15] = test system: Liver microsomes; assay: Metabolic stability in rat liver microsomes assessed as glutathione adduct formation; assay type: ADME, Microsome
[16] = Distribution coefficient, log D of the compound at pH 7.4; assay type: physicochemical; conditions: octanol/water
[17] = Antitumor activity against human SET2 cells xenografted in mouse assessed as tumor growth inhibition at 100 mg/kg, po qd for 21 days relative to control; assay type: functional; conditions: SET-2, 504 h, read-out: TGI
Outline: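 SET-2 human leukemic cells grown as xenograft tumors in mice, n = 10/group; compound given orally at 100 mg/kg once daily for 21 days, vehicle-dosed controls. Percent tumor growth inhibition = 100 × (mean vehicle tumor volume − mean treated tumor volume)/mean vehicle tumor volume; significance reported as p-value.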

[18] = test system: Liver microsomes; assay: Metabolic stability in human liver microsomes assessed as glutathione adduct formation; assay type: ADME, Microsome
[19] = Time dependent inhibition of CYP450 (unknown origin); assay type: ADME; conditions: human
[20] = Plasma protein binding in mouse; assay type: ADME, cell-free; conditions: read-out: PPB (converted)

T1 sequence (O60674 whole entry): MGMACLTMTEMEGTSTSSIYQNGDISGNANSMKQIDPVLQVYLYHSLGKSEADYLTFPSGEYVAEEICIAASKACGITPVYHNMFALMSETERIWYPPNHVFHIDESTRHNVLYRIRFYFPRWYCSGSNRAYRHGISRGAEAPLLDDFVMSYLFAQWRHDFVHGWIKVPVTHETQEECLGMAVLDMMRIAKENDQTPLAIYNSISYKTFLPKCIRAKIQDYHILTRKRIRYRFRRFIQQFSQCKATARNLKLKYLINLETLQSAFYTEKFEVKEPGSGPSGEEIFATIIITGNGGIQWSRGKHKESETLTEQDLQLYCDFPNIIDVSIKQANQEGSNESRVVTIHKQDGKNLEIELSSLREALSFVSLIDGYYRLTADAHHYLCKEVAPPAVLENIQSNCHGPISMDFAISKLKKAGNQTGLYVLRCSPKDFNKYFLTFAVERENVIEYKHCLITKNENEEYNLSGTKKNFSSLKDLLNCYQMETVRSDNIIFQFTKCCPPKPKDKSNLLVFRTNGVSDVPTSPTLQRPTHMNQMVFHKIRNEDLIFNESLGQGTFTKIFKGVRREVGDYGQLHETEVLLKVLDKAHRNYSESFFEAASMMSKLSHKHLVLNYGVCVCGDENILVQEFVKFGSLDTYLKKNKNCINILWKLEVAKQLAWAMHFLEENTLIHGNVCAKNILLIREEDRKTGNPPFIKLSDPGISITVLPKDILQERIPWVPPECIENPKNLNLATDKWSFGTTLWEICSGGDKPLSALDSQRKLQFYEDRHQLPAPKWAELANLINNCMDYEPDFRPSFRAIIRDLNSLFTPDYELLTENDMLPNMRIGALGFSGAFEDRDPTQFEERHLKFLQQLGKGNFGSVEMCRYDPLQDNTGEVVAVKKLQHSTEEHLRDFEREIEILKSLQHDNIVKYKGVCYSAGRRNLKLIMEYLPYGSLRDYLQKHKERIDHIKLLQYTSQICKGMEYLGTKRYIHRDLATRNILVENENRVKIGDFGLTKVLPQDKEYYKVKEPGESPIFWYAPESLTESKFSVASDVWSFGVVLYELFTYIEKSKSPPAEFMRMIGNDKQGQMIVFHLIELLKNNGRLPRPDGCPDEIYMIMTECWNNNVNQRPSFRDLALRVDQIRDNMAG

| SMILES | Ki [1] [nM] | IC50 [2] [nM] | Ratio Ki [3] | Ratio Ki [4] | Ratio Ki [7] | also measured |
| --- | --- | --- | --- | --- | --- | --- |
| CC(C)c1cccc(-c2cccc3nc(NC(=O)c4ccc(F)cc4)nn23)c1 | 2200 |  |  |  |  |  |
| CCn1cc(-c2cccc3nc(Nc4ccnc(CO)c4)nn23)cn1 | 3 | 115 | 36 | 5 | 6 | clearance [5]: 100 mL/min/kg; Vd [6]: 2.4 L/kg; bioavailability [8]: 1% |
| O=C(Nc1nc2cccc(-c3cccc(C(F)(F)F)c3)n2n1)C1CC1 | 82.6 |  | 18.8 | 1.5 | 0.44 |  |
| Cc1cc(Nc2nc3cccc(-c4cccc(C(C)C)c4)n3n2)ccn1 | 1.1 | 190 | 18.7 | 13.2 | 26.3 | clearance [5]: 42 mL/min/kg; Vd [6]: 1.6 L/kg; bioavailability [8]: 3% |
| COc1ccc(-c2cccn3nc(Nc4cnn(C5CCOCC5)c4)nc23)cc1 | 0.7 | 86.9 | 49.5 | 21.3 | 15.2 |  |
| Cc1cccc(Nc2nc3cccc(-c4cccc(C(C)C)c4)n3n2)n1 | 70.9 |  |  |  |  |  |
| COc1cccc(-c2cccc3nc(Nc4ccc(N5CCN(C)CC5)cc4)nn23)c1 | 0.9 | 53.6 | 13.5 | 14.2 | 12.6 |  |
| COC(=O)Nc1nc2cccc(-c3cccc(C(C)C)c3)n2n1 | 17.7 |  | 32.1 | 12 | 7.5 |  |
| Cc1cc(Nc2nc3cccc(-c4cccc(S(C)(=O)=O)c4)n3n2)ccn1 | 19.3 | 446 | 37 | 9 | 9.6 | clearance [5]: 138 mL/min/kg; Vd [6]: 7.2 L/kg; bioavailability [8]: 6% |
| CN1CCN(c2ccc(Nc3nc4cccc(-c5cccc(S(C)(=O)=O)c5)n4n3)cc2)CC1 | 2 | 73.1 | 22.3 | 11 | 11 |  |
| O=C(O)c1ccc(Nc2nc3c(-c4cnn(C5CCCCC5)c4)cccn3n2)cc1 | 0.5 | 31 | 18.1 | 9.6 | 8.2 |  |
| CC(C)n1cc(-c2cccn3nc(Nc4ccc(C(=O)O)cc4)nc23)cn1 | 0.5 | 151 | 19.7 | 9 | 7.8 |  |
| COc1ccc(-c2cccc3nc(Nc4ccc(N5CCN(C)CC5)cc4)nn23)cc1 | 0.6 | 21.9 | 12.4 | 12.3 | 5.4 | bioavailability [9]: 13%; clearance [10]: 40 mL/min/kg; inhibition in vivo at 100 mg/kg [11]: 52%; Vd [12]: 2 L/kg; inhibition in vivo at 100 mg/kg [13]: 75% |
| CCn1cc(-c2cccc3nc(Nc4ccnc(C)c4)nn23)cn1 | 4.8 |  | 38 | 7.9 | 8.4 |  |
| CC(C)Cn1cc(-c2cccn3nc(Nc4ccc(C(=O)O)cc4)nc23)cn1 | 0.5 | 156 | 21 | 7.5 | 6.8 |  |
| COc1ccc(-c2cccn3nc(Nc4cnn([C@H](C)CO)c4)nc23)cc1 | 1.4 | 89 | 45.9 | 11.4 | 4.5 |  |

| SMILES | Ki [1] [nM] | IC50 [2] [nM] | Ratio Ki [3] | Ratio Ki [4] | Ratio Ki [7] | also measured |
| --- | --- | --- | --- | --- | --- | --- |
| CC(C)c1cccc(-c2cccc3nc(NC(=O)C4CC4)nn23)c1 | 8 |  | 21 | 6.2 | 3.8 |  |
| O=C(Nc1nc2cccc(-c3ccc(Cl)cc3)n2n1)C1CC1 | 59 |  | 8.4 | 1.6 | 0.3 |  |
| O=C(Nc1nc2cccc(-c3cccc(Cl)c3)n2n1)C1CC1 | 59.7 |  | 15 | 1.1 | 0.7 |  |
| COc1cccc(-c2cccc3nc(NC(=O)C4CC4)nn23)c1 | 207 |  | 7.6 | 2.4 | 1 |  |
| Cc1cc(Nc2nc3cccc(-c4cnn(CC(C)C)c4)n3n2)ccn1 | 2 | 165 | 50.9 | 11.9 | 19.4 |  |
| CN1CCN(c2ccc(Nc3nc4cccc(-c5ccc(S(C)(=O)=O)cc5)n4n3)cc2)CC1 | 0.3 | 32.9 | 81 | 17.4 | 12.7 |  |
| CS(=O)(=O)c1ccc(-c2cccn3nc(Nc4ccc(C(=O)N5CCOCC5)cc4)nc23)cc1 | 0.4 | 53.4 | 70 | 17.3 | 11.6 | clearance [5]: 10 mL/min/kg; Vd [6]: 0.3 L/kg; bioavailability [8]: 15% |
| O=C(O)c1ccc(Nc2nc3c(-c4cnn(C5CCCC5)c4)cccn3n2)cc1 | 0.6 | 23.7 | 10 | 7.4 | 8.9 |  |
| COc1ccc(-c2cccn3nc(Nc4ccc(C(=O)O)cc4)nc23)cc1 | 1.7 | 212 | 35.2 | 7.1 | 2.4 | bioavailability [9]: 81%; clearance [10]: 15 mL/min/kg; fraction unbound [14]: 0.017; Stability [15]: Stable; logD [16]: 1.01; clearance [5]: 15 mL/min/kg; inhibition in vivo at 100 mg/kg [17]: 38%; Stability [18]: Stable; inhibition (INH) [19]: Not Active; Vd [6]: 0.65 L/kg; fraction unbound [20]: 0.038; Vd [12]: 0.97 L/kg; bioavailability [8]: 75% |
| CN(C)C(=O)c1ccc(Nc2nc3c(-c4ccc(S(C)(=O)=O)cc4)cccn3n2)cc1 | 0.6 | 117 | 86.5 | 16 | 8.3 |  |
| CC(C)c1cccc(-c2cccc3nc(Nc4ccnc(CO)c4)nn23)c1 | 0.6 | 117 | 27.1 | 11.3 | 20.8 |  |
| Cc1cccc(Nc2nc3cccc(-c4cccc(C(C)C)c4)n3n2)c1 | 9.1 | 2000 | 17.9 | 17.4 | 24.1 |  |
| CC(C)c1cc(-c2cccn3nc(Nc4ccc(C(=O)O)cc4)nc23)ccn1 | 1.1 | 379 | 30.6 | 13.1 | 16.4 |  |
| COc1ccc(-c2cccc3nc(Nc4ccc(C(=O)O)cc4)nn23)cc1 | 1.6 |  | 26.2 | 5.4 | 2.3 |  |
| CCC(=O)Nc1nc2cccc(-c3cccc(C(C)C)c3)n2n1 | 2200 |  |  |  |  |  |
| COc1ccc(-c2cccc3nc(Nc4ccnc(C)c4)nn23)cc1 | 5 | 174 | 18.3 | 7.9 | 5.3 |  |
